The results in this text go back to ChEMBL document CHEMBL1141088, “A new pyridazine series of GABAA alpha5 ligands” (J Med Chem, 2005).

Series [1] addresses T1, GABA-A receptor; alpha-3/beta-3/gamma-2 (Homo sapiens, UniProt P18507+P28472+P34903).
T1 sequence (P18507 whole entry): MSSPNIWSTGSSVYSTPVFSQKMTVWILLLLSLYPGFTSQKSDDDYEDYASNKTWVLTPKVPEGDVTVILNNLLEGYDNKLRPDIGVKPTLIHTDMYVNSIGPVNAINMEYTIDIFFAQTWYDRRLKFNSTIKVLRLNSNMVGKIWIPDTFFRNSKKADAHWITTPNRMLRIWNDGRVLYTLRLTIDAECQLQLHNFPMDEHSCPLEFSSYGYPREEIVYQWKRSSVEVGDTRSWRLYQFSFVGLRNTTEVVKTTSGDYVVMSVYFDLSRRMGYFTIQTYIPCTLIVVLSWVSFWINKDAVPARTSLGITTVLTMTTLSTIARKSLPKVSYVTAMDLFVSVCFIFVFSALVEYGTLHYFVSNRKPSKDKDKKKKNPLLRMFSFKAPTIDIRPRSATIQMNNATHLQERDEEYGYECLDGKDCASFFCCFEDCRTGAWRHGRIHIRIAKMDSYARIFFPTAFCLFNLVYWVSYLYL
T1 sequence (P28472 whole entry): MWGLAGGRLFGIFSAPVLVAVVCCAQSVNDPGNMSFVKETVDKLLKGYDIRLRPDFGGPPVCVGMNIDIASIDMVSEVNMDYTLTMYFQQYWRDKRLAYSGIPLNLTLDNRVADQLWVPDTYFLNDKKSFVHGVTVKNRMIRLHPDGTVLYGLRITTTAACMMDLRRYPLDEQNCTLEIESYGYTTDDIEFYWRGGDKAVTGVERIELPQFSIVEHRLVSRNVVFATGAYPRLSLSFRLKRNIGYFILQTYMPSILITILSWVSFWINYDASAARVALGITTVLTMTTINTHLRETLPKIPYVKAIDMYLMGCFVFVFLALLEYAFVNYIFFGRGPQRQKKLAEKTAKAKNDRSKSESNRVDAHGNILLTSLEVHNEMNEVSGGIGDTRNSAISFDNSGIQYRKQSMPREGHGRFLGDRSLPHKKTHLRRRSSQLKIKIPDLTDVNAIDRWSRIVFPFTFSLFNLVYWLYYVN
T1 sequence (P34903 whole entry): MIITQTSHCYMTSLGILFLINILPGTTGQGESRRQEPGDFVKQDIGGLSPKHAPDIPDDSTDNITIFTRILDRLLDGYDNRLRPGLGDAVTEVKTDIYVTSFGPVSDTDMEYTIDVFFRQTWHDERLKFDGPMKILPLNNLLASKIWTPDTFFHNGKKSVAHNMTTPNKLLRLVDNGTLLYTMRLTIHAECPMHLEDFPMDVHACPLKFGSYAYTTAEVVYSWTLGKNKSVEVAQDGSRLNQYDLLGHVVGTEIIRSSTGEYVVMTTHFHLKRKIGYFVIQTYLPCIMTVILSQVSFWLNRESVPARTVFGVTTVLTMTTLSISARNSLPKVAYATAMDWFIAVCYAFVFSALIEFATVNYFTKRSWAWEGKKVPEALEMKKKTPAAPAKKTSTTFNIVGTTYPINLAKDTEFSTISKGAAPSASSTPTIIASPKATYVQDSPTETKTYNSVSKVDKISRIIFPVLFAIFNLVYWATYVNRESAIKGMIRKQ
The experiment in a line: Displacement of [3H]-Ro- 15-1788 binding from human recombinant Gamma-aminobutyric acid A receptor alpha-3-beta-3-gamma-2 expressed in mouse fibroblast L(tk-) cells (30 min at 24 degrees C, pH 7.4). Type of series: cell-based. In a few lines:
(§1)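 Membranes from L(tk-) cells stably expressing human α1, α3 or α5 β3γ2 in 50 mM Tris pH 7.4. [3H]Ro15-1788 at 1.8 nM final, 30 min at 24 °C. Nonspecific binding set with 10 µM flunitrazepam, total binding in 0.1% DMSO. Filtration, scintillation counting. Ki is mean ± SEM of ≥3 independent determinations.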
(In a radioligand displacement assay an active substance lowers the binding of a labelled ligand.)

Series [2] in a line: Low volume of distribution of compound determined after iv administration at 1 mg/kg dose as a solution(1 mg/mL) in a PEG 300:H2O(3:1). To be noted: rat, in vivo, read-out: Vdss. Further details: dose 1 mg/kg, route intravenous. It is filed as ADME, organism-based. In a few lines: (§2)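 Single rat, cannulated, given 100 units heparin, recovered 48 h, fasted overnight. Dosed 1 mg/kg iv bolus (1 mL/kg) in PEG 300:water 3:1. Serial blood sampled to 6 h and plasma analysed by LC-MS/MS with diazepam internal standard. Cl in mL/min/kg from plasma, T1/2 in hours from 1–3 h data, Vdss in L/kg.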

Series [3] concerns the target T2, GABA-A receptor; alpha-5/beta-3/gamma-2 (Homo sapiens, UniProt P18507+P28472+P31644).
T2 sequence (P18507 whole entry): T1 sequence (P18507 whole entry)
T2 sequence (P28472 whole entry): T1 sequence (P28472 whole entry)
T2 sequence (P31644 whole entry): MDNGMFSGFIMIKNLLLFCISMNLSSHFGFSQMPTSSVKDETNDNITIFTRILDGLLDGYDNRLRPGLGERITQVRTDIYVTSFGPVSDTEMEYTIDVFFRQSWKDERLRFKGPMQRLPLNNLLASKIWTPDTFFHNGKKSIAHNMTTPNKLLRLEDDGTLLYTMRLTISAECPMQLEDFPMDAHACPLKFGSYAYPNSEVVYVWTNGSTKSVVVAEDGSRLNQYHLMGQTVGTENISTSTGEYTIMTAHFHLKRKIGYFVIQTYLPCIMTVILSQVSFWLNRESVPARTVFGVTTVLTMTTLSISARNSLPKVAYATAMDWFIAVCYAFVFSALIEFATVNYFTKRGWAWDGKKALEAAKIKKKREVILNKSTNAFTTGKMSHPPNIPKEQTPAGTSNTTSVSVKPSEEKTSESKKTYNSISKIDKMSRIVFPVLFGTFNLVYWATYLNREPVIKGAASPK
The experiment in a line: Displacement of [3H]-Ro- 15-1788 binding from human recombinant Gamma-aminobutyric acid A receptor alpha-5-beta-3-gamma-2 expressed in mouse fibroblast L(tk-) cells (30 min at 24 degrees C, pH 7.4). Type of series: cell-based. In a few lines: as §1

A short description of series [4]: Clearance of compound determined after iv administration at 1 mg/kg dose as a solution(1 mg/mL) in a PEG 300:H2O(3:1). It is filed as ADME, organism-based. Also noted: dose 1 mg/kg, route intravenous. The note with it: rat, in vivo. In a few lines:
as §2

Series [5] deals with T2, GABA-A receptor; alpha-5/beta-3/gamma-2. As to the kind of experiment: Negative logarithm of effective concentration against GABA-A alpha-5-beta-3-gamma-2 receptor. Type of series: protein-complex assay. Put shortly: (§3)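 Whole-cell patch clamp of L(tk-) cells stably expressing human α1, α3 or α5 β3γ2s, perfused with bicarbonate saline pH 7.2, CsCl pipette solution pH 7.3. Drugs applied by double-barrelled pipette; GABA in 5 s pulses at 30 s intervals. Modulation measured against a GABA EC20 set for each cell; curves fitted to a Hill equation.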

Series [6] concerns the target GABA-A receptor; alpha-1/beta-3/gamma-2 (Homo sapiens) (UniProt P14867+P18507+P28472). The experiment in a line: Maximum inhibition of GABA EC20 response at GABA-A receptor alpha-1-beta-3-gamma-2, n=4. Type of series: protein-complex assay. Put shortly: as §3
Series [7] addresses GABA-A receptor; alpha-5/beta-3/gamma-2 (Homo sapiens) (UniProt P18507+P28472+P31644). The experiment in a line: Maximum inhibition of GABA EC20 response at GABA-A receptor alpha-5-beta-3-gamma-2, n=4. It is filed as protein-complex assay. In a few lines: as §3

In the case of `N#Cc1cccc(-c2cnnc(-c3ccccc3)c2)c1`, the Ki (as a rule, the dissociation constant of the complex between target and ligand, obtained from inhibition or displacement) in series [1] was found to be 14 nM; in series [3] it was 5.2 nM. In series [2], the Vd came out at 1.5 L/kg. Also, the clearance – broadly, the rate of elimination divided by the concentration – in series [4] is 36 mL/min/kg. Further, the EC50 – broadly, the concentration that produces a half-maximal response – in series [5] was 7.41 nM. In addition, the results for the Maximum inhibition in series [6] and in series [7] were -23% and -37%, respectively.
